Assay results pooled from the literature.
Each line is one published result; the experiments were not run side by side.
Target: Ephrin type-A receptor 4 (EPHA4, Homo sapiens, UniProt P54764)

COc1cnc(Nc2cccc(S(N)(=O)=O)c2)nc1N1CCN(c2ccccc2)C(=O)C1 — remaining binding (binding, competition with immobilised ligand; 1 µM): 100%
N[C@@H]1CCN(c2nccc(-c3cnn4ncccc34)n2)C1 — remaining binding (binding; 1 µM): 97%
O=C(NCCCN1CCOCC1)c1ccc(Nc2nccc(-c3cc4ccccc4s3)n2)cc1 — remaining binding (binding, competition with immobilised ligand; 1 µM): 82%
COc1ncc2cc3ccccc3nc2c1C#N — remaining binding (cell-free assay, competition with immobilised ligand; 5 µM): 100%
O=C1NC(c2ccccn2)Sc2ccccc21 (stereo not shown) — remaining binding (cell-free assay, competition with immobilised ligand; 1 µM): 89%
CN(C)c1nccc(-c2cnc3ncccn23)n1 — remaining binding (binding; 1 µM): 100%
O=C(NCCCN1CCOCC1)c1ccc(Nc2ncc(Cl)c(-c3ccc(Cl)s3)n2)cc1 — remaining binding (binding, competition with immobilised ligand; 1 µM): 89%
CN(C)c1nccc(-c2cnn3ncccc23)n1 — remaining binding (binding; 1 µM): 99%
CC(=O)c1c(NS(C)(=O)=O)c2cc(-c3ccc(Cl)cc3)c(-c3ccc(Cl)cc3Cl)nc2n(C)c1=O — remaining binding (cell-free assay, competition with immobilised ligand; 1 µM): 98%
CN(CCCC(F)(F)F)c1nccc(-c2cnn3ncccc23)n1 — remaining binding (binding; 1 µM): 100%
CCN1CCN(Cc2ccc(C(=O)Nc3ccc(C)c(Oc4ccc5c(c4)CC(=O)N5)c3)cc2C(F)(F)F)CC1 — remaining binding (binding, competition with immobilised ligand; 1 µM): 100%
NS(=O)(=O)c1cc(NC(=O)Cc2ccccc2)ccc1Oc1cccc(Cl)c1 — remaining binding (cell-free assay, competition with immobilised ligand; 1 µM): 97%
O=C(Nc1c[nH]nc1C(=O)NC1CCNCC1)c1cc(F)cc(F)c1 — remaining binding (binding, competition with immobilised ligand; 1 µM): 100%
O=C(c1ccc(Nc2ncc(Cl)c(-c3ccc(Cl)s3)n2)cc1)N1CCC(N2CCCC2)CC1 — remaining binding (binding, competition with immobilised ligand; 1 µM): 84%
Cc1c(NC(=O)c2cc(C(N)=O)nc3cc(F)ccc23)c(C(F)(F)F)nn1Cc1ccc(C(C)(C)C)cc1 — remaining binding (cell-free assay, competition with immobilised ligand; 1 µM): 100%
COc1ccnn2ncc(-c3ccnc(N(C)C)n3)c12 — remaining binding (binding; 1 µM): 95%
c1ccc(N2CCN(Cc3nc4ccccc4[nH]3)CC2)nc1 — remaining binding (cell-free assay, competition with immobilised ligand; 1 µM): 100%
c1cncc(-c2cccc(Nc3nccc(NC4CCCCC4)n3)c2)c1 — remaining binding (binding, competition with immobilised ligand; 10 µM): 100%
CN(C)c1ncc(F)c(-c2cnn3ncccc23)n1 — remaining binding (binding; 1 µM): 100%
O=c1nc(-c2ccccn2)sc2ccccc12 — remaining binding (cell-free assay, competition with immobilised ligand; 1 µM): 100%
C[C@@H]1CCN(c2nccc(-c3cnn4ncccc34)n2)C1 — remaining binding (binding; 1 µM): 100%
C[C@@H]1CN(c2cc(-c3n[nH]c4ccc(OC5(C)CC5)cc34)ncn2)C[C@H](C)O1 — remaining binding (cell-free assay, competition with immobilised ligand; 0.1 µM): 89%
